Columns and labels:
[1] = tested on: Mus musculus; assay: Anti-inflammatory activity against croton oil induced ear edema Swiss mouse model assessed as edema inhibition at 1.25 mg per ear, TOP measured after 6 hrs relative to control; type: functional
Outline: (§1)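 Male Swiss mice (20–30 g), n=7/group. Croton oil (200 µg/ear in 70% acetone) applied to the inner left ear, with vehicle alone on the right ear. Treatments in 20 µL 70% acetone were then applied topically to the left ear at 0.625 or 1.25 mg/ear, or 1 mg/ear for the reference drug. After 6 h, 6.0 mm ear disks were weighed and % edema inhibition calculated.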

[2] = tested on: Mus musculus; assay: Anti-inflammatory activity against croton oil induced ear edema Swiss mouse model assessed as edema inhibition at 0.625 mg per ear, TOP measured after 6 hrs relative to control; type: functional; outline: as §1
[3] = Cytotoxicity against mouse L929 cells assessed as reduction in cell viability incubated for 72 hrs by MTT assay; type: toxicity, cell-based
Outline: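 Fibroblasts (CCL-1) were seeded at 2.5 × 10^5 cells/mL in DMEM + 10% FBS and grown 24 h at 37 °C, 5% CO2 to confluence. They were exposed to 100–1000 µM compound for 72 h, then given MTT (2 mg/mL) for 4 h. Formazan was dissolved in DMSO and read at 492 nm. Viability relative to control gave CC50.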

[4] = biological target: T1, Prostaglandin G/H synthase 2 (Homo sapiens) (UniProt P35354); assay: Inhibition of human recombinant COX-2 at 1.95 uM by microplate reader analysis relative to control
T1 sequence (whole entry): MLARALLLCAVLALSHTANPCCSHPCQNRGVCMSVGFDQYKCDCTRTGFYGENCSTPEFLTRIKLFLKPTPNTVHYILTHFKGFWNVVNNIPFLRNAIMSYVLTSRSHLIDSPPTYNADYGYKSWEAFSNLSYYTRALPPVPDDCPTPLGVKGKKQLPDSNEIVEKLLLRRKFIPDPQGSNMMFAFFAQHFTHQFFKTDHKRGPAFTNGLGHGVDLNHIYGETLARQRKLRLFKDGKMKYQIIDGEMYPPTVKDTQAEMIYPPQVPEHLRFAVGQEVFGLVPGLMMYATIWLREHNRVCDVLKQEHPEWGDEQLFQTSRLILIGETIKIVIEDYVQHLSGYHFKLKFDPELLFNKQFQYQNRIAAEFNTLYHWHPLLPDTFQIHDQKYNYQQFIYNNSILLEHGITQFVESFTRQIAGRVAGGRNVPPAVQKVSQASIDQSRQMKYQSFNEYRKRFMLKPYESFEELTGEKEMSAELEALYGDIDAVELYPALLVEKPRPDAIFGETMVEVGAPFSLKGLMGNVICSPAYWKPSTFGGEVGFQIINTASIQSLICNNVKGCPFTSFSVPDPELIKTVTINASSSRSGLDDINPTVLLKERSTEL
Outline: (§2)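 Kit-based cyclooxygenase inhibitor screen using human recombinant COX-2 or ovine COX-1, run per the manufacturer's procedure. Compound was tested at 1.95 and 31.25 µM. Absorbance was read at 405 nm. % inhibition was derived from %B/B0 on a standard curve.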

[5] = biological target: T1, Prostaglandin G/H synthase 2 (Homo sapiens); assay: Inhibition of human recombinant COX-2 at 31.25 uM by microplate reader analysis relative to control; outline: as §2
[6] = biological target: T2, Prostaglandin G/H synthase 1 (Ovis aries) (UniProt P05979); assay: Inhibition of ovine COX-1 at 1.95 uM by microplate reader analysis relative to control; outline: as §2
T2 sequence (whole entry): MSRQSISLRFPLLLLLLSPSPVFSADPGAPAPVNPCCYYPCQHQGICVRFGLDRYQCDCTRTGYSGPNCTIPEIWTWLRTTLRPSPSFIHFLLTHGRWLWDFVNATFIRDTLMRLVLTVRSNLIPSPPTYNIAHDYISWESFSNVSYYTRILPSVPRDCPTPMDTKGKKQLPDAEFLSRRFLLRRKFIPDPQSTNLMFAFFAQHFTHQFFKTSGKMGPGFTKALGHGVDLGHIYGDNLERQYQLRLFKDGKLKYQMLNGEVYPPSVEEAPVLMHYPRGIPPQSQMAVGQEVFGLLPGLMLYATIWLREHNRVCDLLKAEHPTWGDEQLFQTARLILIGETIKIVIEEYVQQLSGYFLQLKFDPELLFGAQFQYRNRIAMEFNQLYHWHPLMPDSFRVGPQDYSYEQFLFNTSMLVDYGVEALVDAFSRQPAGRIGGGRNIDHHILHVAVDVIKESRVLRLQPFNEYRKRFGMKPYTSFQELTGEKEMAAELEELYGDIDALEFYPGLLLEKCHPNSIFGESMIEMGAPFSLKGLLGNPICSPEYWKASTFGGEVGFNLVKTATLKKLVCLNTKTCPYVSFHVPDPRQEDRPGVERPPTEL

[7] = biological target: T2, Prostaglandin G/H synthase 1 (Ovis aries); assay: Inhibition of ovine COX-1 at 31.25 uM by microplate reader analysis relative to control; outline: as §2
[8] = tested on: Mus musculus; assay: Anti-inflammatory activity against croton oil induced ear edema Swiss mouse model assessed as edema inhibition at 1.00 mg per ear, TOP measured after 6 hrs relative to control; type: functional; outline: as §1

Compound | inhibition (INH) [1] [%] | inhibition (INH) [2] [%] | other results
N#Cc1cc2c(-c3ccc(Cl)cc3)nn(-c3ccccc3)c(=O)c2[nH]c1=O | 81.8 | 62.8 | IC50 at 72 h [3]: 249 µM; inhibition [4]: 20.2%; inhibition [5]: 40.3%; inhibition [6]: 22.1%; inhibition [7]: 30.6%
N#Cc1cc2c(-c3ccc([N+](=O)[O-])cc3)nn(-c3ccccc3)c(=O)c2[nH]c1=O | 78.5 |  | 
N#Cc1cc2c(-c3ccc(Cl)cc3)n[nH]c(=O)c2[nH]c1=O | 50.4 | 49 | 
CCOC(=O)c1cc2c(-c3ccc([N+](=O)[O-])cc3)n[nH]c(=O)c2[nH]c1=O |  | 64.2 | 
O=C(O)c1cc2c(-c3ccc([N+](=O)[O-])cc3)n[nH]c(=O)c2[nH]c1=O | 56.2 | 63.2 | 
COc1ccc2c(c1)c(CC(=O)O)c(C)n2C(=O)c1ccc(Cl)cc1 [INDOMETHACIN] |  |  | inhibition (INH) [8]: 98.2%
O=C(O)c1cc2c(-c3ccc(Cl)cc3)n[nH]c(=O)c2[nH]c1=O | 75.2 | 65.9 | 
